Source: ChEMBL document CHEMBL3763091, “Design, synthesis, and docking studies of afatinib analogs bearing cinnamamide moiety as potent EGFR inhibitors” (Bioorg Med Chem, 2016)
Values belong to the compound of their own block, whether it stands above or below them.

What was measured:
[1] = Cytotoxicity against human PC3 cells after 72 hrs by MTT assay; type: functional, cell-based, PC-3
In short: (§1)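 Cells were grown in MEM with 10% FBS. About 4 × 10³ cells per well were seeded and held 24 h at 37 °C in 5% CO₂, then exposed to compound at the indicated final concentrations for 72 h. MTT was added at 5 µg/mL final for 4 h at 37 °C, and formazan was dissolved in DMSO. Absorbance was read at 492 nm against 630 nm reference. Each compound was tested three times per line, and IC₅₀ values were averaged.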

A549 = assay: Cytotoxicity against human A549 cells after 72 hrs by MTT assay; type: functional, cell-based; in short: as §1
MCF7 = assay: Cytotoxicity against human MCF7 cells after 72 hrs by MTT assay; type: functional, cell-based; in short: as §1
HeLa = assay: Cytotoxicity against human HeLa cells after 72 hrs by MTT assay; type: functional, cell-based; in short: as §1
[2] = target: Vascular endothelial growth factor receptor 2 (Homo sapiens, UniProt P35968); assay: Inhibition of VEGFR2 (unknown origin) using FAM-labeled peptide as substrate preincubated for 10 mins followed by addition of substrate by mobility shift assay
In short: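 Mobility-shift kinase assay. Compounds were serially diluted in 100% DMSO and combined with enzyme for 10 min at room temperature. FAM-labeled peptide plus ATP was then added and incubated at 28 °C. The reaction was stopped with EDTA-containing buffer. Conversion was read on Caliper, and % inhibition = (max − conversion)/(max − min) × 100. IC₅₀ was averaged from at least two experiments.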

[3] = target: Epidermal growth factor receptor (Homo sapiens, UniProt P00533); assay: Inhibition of EGFR (unknown origin) using FAM-labeled peptide as substrate preincubated for 10 mins followed by addition of substrate by mobility shift assay
[4] = Cytotoxicity against human NSCLC cells; type: functional, cell-based
[5] = Homo sapiens, PC-3, 72 h, read-out: IC50
[6] = Homo sapiens, A549, 72 h, read-out: IC50
[7] = Homo sapiens, MCF7, 72 h, read-out: IC50

Chain of Vascular endothelial growth factor receptor 2 (P35968 whole entry): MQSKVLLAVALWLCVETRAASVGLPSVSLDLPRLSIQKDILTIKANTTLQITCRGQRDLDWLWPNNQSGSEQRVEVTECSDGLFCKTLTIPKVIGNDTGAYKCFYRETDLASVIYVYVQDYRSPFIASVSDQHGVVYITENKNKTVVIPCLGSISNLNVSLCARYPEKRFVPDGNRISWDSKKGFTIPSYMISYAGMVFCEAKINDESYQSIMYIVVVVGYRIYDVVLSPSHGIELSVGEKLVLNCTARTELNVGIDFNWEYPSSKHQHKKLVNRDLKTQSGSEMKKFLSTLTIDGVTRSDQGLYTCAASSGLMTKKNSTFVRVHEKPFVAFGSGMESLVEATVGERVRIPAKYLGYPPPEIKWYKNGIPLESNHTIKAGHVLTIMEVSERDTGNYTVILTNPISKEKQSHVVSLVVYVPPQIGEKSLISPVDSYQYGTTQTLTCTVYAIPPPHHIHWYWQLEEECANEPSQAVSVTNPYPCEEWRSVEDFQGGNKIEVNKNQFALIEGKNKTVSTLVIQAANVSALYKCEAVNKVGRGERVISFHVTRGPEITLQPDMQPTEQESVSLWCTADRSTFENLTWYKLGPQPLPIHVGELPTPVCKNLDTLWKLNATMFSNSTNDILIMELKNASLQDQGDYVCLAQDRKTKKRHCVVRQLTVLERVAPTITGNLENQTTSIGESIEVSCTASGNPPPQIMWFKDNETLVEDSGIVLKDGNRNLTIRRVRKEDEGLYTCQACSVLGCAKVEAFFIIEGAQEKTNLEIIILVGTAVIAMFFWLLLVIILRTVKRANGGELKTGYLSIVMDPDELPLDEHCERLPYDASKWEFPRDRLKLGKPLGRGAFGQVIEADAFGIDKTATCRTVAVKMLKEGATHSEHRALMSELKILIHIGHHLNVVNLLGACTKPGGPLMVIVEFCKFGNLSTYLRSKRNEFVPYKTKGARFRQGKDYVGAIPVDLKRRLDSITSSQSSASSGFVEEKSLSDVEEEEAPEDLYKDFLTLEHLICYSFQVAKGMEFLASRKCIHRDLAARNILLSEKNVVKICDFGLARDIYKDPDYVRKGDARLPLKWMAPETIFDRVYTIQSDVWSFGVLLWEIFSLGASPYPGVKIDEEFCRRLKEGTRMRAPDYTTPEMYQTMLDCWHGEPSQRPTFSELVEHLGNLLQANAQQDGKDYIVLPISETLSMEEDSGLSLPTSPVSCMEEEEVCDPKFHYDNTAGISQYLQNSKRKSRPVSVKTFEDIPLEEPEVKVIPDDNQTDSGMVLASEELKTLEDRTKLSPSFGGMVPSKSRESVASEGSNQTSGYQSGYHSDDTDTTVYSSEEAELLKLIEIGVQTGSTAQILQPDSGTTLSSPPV
Chain of Epidermal growth factor receptor (P00533 whole entry): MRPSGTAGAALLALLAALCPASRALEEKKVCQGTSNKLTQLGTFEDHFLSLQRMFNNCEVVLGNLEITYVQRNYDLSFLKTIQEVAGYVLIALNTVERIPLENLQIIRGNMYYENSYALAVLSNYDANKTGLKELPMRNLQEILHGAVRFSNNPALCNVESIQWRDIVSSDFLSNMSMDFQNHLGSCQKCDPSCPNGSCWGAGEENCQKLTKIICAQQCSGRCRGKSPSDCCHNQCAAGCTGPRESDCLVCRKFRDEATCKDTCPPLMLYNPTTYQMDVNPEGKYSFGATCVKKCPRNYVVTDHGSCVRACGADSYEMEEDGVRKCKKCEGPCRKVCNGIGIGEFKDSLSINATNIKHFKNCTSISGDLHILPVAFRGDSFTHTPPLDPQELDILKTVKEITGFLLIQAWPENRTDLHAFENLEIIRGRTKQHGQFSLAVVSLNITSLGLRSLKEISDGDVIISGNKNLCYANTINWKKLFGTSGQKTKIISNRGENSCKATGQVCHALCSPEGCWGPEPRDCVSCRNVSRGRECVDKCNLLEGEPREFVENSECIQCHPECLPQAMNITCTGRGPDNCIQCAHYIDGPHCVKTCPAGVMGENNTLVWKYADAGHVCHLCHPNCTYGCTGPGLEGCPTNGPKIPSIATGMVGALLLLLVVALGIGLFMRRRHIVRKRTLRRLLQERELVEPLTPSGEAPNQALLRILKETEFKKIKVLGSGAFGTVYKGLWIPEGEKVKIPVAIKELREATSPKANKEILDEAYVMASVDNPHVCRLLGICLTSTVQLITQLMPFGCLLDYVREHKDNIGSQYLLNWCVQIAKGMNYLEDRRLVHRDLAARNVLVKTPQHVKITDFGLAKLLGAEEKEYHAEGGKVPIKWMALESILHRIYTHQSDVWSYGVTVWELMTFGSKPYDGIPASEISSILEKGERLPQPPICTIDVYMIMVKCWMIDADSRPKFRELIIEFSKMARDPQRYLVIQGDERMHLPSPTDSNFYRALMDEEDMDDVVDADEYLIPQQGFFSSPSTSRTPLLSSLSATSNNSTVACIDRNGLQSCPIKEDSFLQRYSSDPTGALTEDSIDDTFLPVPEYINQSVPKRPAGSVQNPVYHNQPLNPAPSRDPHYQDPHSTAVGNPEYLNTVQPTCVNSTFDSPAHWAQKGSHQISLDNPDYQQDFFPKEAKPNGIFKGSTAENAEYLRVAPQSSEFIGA

Compound: COc1ccc(/C=C/C(=O)Nc2cc3c(Nc4ccc(F)c(Cl)c4)ncnc3cc2OC)cc1
IC50 ([1]; pc-3): Not Active | IC50 (A549; a549): Not Active | IC50 (MCF7; mcf7): Not Active

Compound: COc1ccc(OC)c(/C=C/C(=O)Nc2cc3c(Nc4ccc(F)c(Cl)c4)ncnc3cc2O[C@H]2CCOC2)c1
IC50 (HeLa): 26.8 µM | IC50 [1, 5]: 8.73 µM | IC50 (A549; [6]): 7.3 µM | IC50 (MCF7; [7]): 36.3 µM

Compound: COc1ccc(/C=C/C(=O)Nc2cc3c(Nc4ccc(F)c(Cl)c4)ncnc3cc2O[C@H]2CCOC2)c(OC)c1
IC50 (HeLa): 26.4 µM | IC50 [1, 5]: 2.76 µM | IC50 (A549; [6]): 9.35 µM | IC50 (MCF7; [7]): 28.6 µM

Compound: COc1ccc(/C=C/C(=O)Nc2cc3c(Nc4ccc(F)c(Cl)c4)ncnc3cc2OC)c(OC)c1
IC50 [1, 5]: 38.5 µM | IC50 (A549; [6]): 33.2 µM | IC50 (MCF7; [7]): 36.6 µM

Compound: O=C(/C=C/c1ccc(F)cc1Cl)Nc1cc2c(Nc3ccc(F)c(Cl)c3)ncnc2cc1O[C@H]1CCOC1
IC50 (HeLa): 37.5 µM | IC50 [1, 5]: 7.15 µM | IC50 (A549; [6]): 5.19 µM | IC50 (MCF7; [7]): 26.2 µM

IC50 [2]: 0.886 µM | IC50 [3]: 0.0091 µM
Compound: COc1ccc(/C=C/C(=O)Nc2cc3c(Nc4ccc(F)c(Cl)c4)ncnc3cc2O[C@H]2CCOC2)cc1
IC50 (HeLa): 34.6 µM | IC50 [1, 5]: 2.24 µM | IC50 (A549; [6]): 3.05 µM | IC50 (MCF7; [7]): 5.07 µM

Compound: COc1cc(/C=C/C(=O)Nc2cc3c(Nc4ccc(F)c(Cl)c4)ncnc3cc2OC)cc(OC)c1
IC50 ([1]; pc-3): Not Active | IC50 (A549; a549): Not Active | IC50 (MCF7; [7]): 38.5 µM

Compound: COc1cc2ncnc(Nc3ccc(F)c(Cl)c3)c2cc1NC(=O)/C=C/c1ccccc1[N+](=O)[O-]
IC50 [1, 5]: 14.3 µM | IC50 (A549; [6]): 33.2 µM | IC50 (MCF7; [7]): 36.5 µM

Compound: O=C(/C=C/c1ccc(Br)cc1)Nc1cc2c(Nc3ccc(F)c(Cl)c3)ncnc2cc1O[C@H]1CCOC1
IC50 (HeLa): 27.4 µM | IC50 [1, 5]: 28.2 µM | IC50 (A549; [6]): 35.3 µM | IC50 (MCF7; [7]): 32.4 µM

Compound: N#Cc1ccc(/C=C/C(=O)Nc2cc3c(Nc4ccc(F)c(Cl)c4)ncnc3cc2O[C@H]2CCOC2)cc1
IC50 [1, 5]: 36.6 µM | IC50 (A549; a549): Not Active | IC50 (MCF7; [7]): 9.83 µM

Compound: O=C(/C=C/c1cc(Br)c(O)c(Br)c1)Nc1cc2c(Nc3ccc(F)c(Cl)c3)ncnc2cc1O[C@H]1CCOC1
IC50 (HeLa): 27.7 µM | IC50 [1, 5]: 25.5 µM | IC50 (A549; [6]): 28.8 µM | IC50 (MCF7; [7]): 30.6 µM

Compound: O=C(/C=C/c1ccc([N+](=O)[O-])cc1)Nc1cc2c(Nc3ccc(F)c(Cl)c3)ncnc2cc1O[C@H]1CCOC1
IC50 (HeLa): 27.4 µM | IC50 [1, 5]: 22.8 µM | IC50 (A549; [6]): 12 µM | IC50 (MCF7; [7]): 26.7 µM

Compound: COc1cc(/C=C/C(=O)Nc2cc3c(Nc4ccc(F)c(Cl)c4)ncnc3cc2O[C@H]2CCOC2)cc(OC)c1OC
IC50 (HeLa): 24.5 µM | IC50 [1, 5]: 20.5 µM | IC50 (A549; [6]): 4.15 µM | IC50 (MCF7; [7]): 28.4 µM

Compound: O=C(/C=C/c1cccc(Cl)c1Cl)Nc1cc2c(Nc3ccc(F)c(Cl)c3)ncnc2cc1O[C@H]1CCOC1
IC50 (HeLa): 30.5 µM | IC50 [1, 5]: 27.5 µM | IC50 (A549; [6]): 23.2 µM | IC50 (MCF7; [7]): 30.1 µM

Compound: COc1cc(/C=C/C(=O)Nc2cc3c(Nc4ccc(F)c(Cl)c4)ncnc3cc2O[C@H]2CCOC2)cc(OC)c1
IC50 (HeLa): 34.2 µM | IC50 [1, 5]: 25.6 µM | IC50 (A549; [6]): 10.8 µM | IC50 (MCF7; [7]): 30.3 µM

Compound: COc1cc2ncnc(Nc3ccc(F)c(Cl)c3)c2cc1NC(=O)/C=C/c1ccc(F)cc1Cl
IC50 [1, 5]: 32.7 µM | IC50 (A549; a549): Not Active | IC50 (MCF7; mcf7): Not Active

Compound: COc1cc(/C=C/C(=O)Nc2cc3c(Nc4ccc(F)c(Cl)c4)ncnc3cc2O[C@H]2CCOC2)cc(OC)c1O
IC50 (HeLa): 27.4 µM | IC50 [1, 5]: 26.5 µM | IC50 (A549; [6]): 26.9 µM | IC50 (MCF7; [7]): 30.5 µM

IC50 [2]: 0.478 µM | IC50 [3]: 0.0036 µM
Compound: COc1ccc(/C=C/C(=O)Nc2cc3c(Nc4ccc(F)c(Cl)c4)ncnc3cc2O[C@H]2CCOC2)c(OC)c1OC
IC50 (HeLa): 4.83 µM | IC50 [1, 5]: 7.67 µM | IC50 (A549; [6]): 0.07 µM | IC50 (MCF7; [7]): 4.65 µM

Compound: CN(C)C/C=C/C(=O)Nc1cc2c(Nc3ccc(F)c(Cl)c3)ncnc2cc1O[C@H]1CCOC1 [AFATINIB]
IC50 (HeLa): 6.81 µM | IC50 [4]: 0.0005 µM | IC50 [1, 5]: 4.1 µM | IC50 (A549; [6]): 0.05 µM | IC50 (MCF7; [7]): 5.83 µM

Compound: COc1cc2ncnc(Nc3ccc(F)c(Cl)c3)c2cc1NC(=O)/C=C/c1cc(OC)c(OC)c(OC)c1
IC50 [1, 5]: 38.2 µM | IC50 (A549; a549): Not Active | IC50 (MCF7; mcf7): Not Active

Compound: O=C(/C=C/c1ccccc1[N+](=O)[O-])Nc1cc2c(Nc3ccc(F)c(Cl)c3)ncnc2cc1O[C@H]1CCOC1
IC50 (HeLa): 29.6 µM | IC50 [1, 5]: 7.76 µM | IC50 (A549; [6]): 8.82 µM | IC50 (MCF7; [7]): 28.4 µM

Compound: COc1ccc(OC)c(/C=C/C(=O)Nc2cc3c(Nc4ccc(F)c(Cl)c4)ncnc3cc2OC)c1
IC50 [1, 5]: 28.6 µM | IC50 (A549; [6]): 11.2 µM | IC50 (MCF7; [7]): 34.2 µM

Compound: COc1cc2ncnc(Nc3ccc(F)c(Cl)c3)c2cc1NC(=O)/C=C/c1ccc(C#N)cc1
IC50 ([1]; pc-3): Not Active | IC50 (A549; a549): Not Active | IC50 (MCF7; mcf7): Not Active
